Experimental findings from PMC3024764 (The Journal of Biological Chemistry, 2010) are described below.

One assay relates to DU145 xenografts. In words: Anti-tumor activity in human prostate cancer DU145 xenografts in nude mice. The assay is classed as in vivo, human tumor in BALB/c-nu/nu mice. The conditions noted are these: taxol alone, 60 mg/kg i.v. day 0; data not shown. The gist of the method:
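DU145 cells implanted s.c. into right flank of 5–6-week-old male BALB/c nude mice; tumor pieces passaged s.c. into new mice. At ~100 mm3 (day 0), six mice/group. Taxol 60 mg/kg i.v. on day 0; test compound or vehicle given intratumorally on days 0 and 5. Caliper volume = longest × shortest²/2; body weight tracked; Student's t test.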
Background: In xenograft studies the graft and the host belong to different species.

In a further assay the test system is endogenous p27^Kip1. In kind it is cell-based, human. The conditions noted are these: 20 μM FITC-labeled peptide, 24 h (Fig. 2B). Put shortly:
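DU145 cells (RPMI 1640, 10% FBS, 100 ug/ml kanamycin, 5% CO2) were exposed to 20 uM FITC-labeled cell-permeable peptides, or no peptide, for 24 h. Whole lysates or separated cytoplasmic and nuclear fractions were immunoblotted for endogenous p27Kip1 using nitrocellulose and ECL, with β-actin and topoisomerase II as markers. For localization, cells were formaldehyde-fixed, stained with anti-p27Kip1 and Alexa Fluor 568 secondary, and counterstained with Hoechst 33342.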

For assay [1], the system named is DU145 cells. The assay can be described thus: Flow cytometric cell cycle analysis of DU145 cells. The assay is classed as cell-based, human. The conditions noted are these: 20 μM peptide, 24 h (Fig. 2A).
In assay [2] the test system is DU145 cells. In kind it is cell-based, human. The settings on record: for intracellular accumulation, fluorescence microscopy: 20 µM FITC-labeled peptide, 4 h (Fig. S1A; method section: 10 μM). Put shortly:
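FITC-labeled peptides were added to the DU145 culture medium at 10 um and incubated for 4 h. Intracellular distribution of fluorescein was then imaged by fluorescence microscopy with a CCD camera.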

For assay [3], the system named is DU145 cells. In words: Apoptosis of DU145 cells. In kind it is cell-based, human. The settings on record: 20 μM peptide, 72 h; flow cytometry (Fig. 3A). For orientation: In flow cytometry, cells or beads pass a laser one at a time.

For the molecule `CC(=O)O[C@H]1C(=O)[C@@]2(C)[C@H]([C@H](OC(=O)c3ccccc3)[C@]3(O)C[C@H](OC(=O)[C@H](O)[C@@H](NC(=O)c4ccccc4)c4ccccc4)C(C)=C1C3(C)C)[C@]1(OC(C)=O)CO[C@@H]1C[C@@H]2O` [taxol], the “inhibitory effect on tumor growth, given alone” value with DU145 xenografts was “did not show an inhibitory effect”.
For the molecule GGGRRRRRRGC-KKPGLDRDQT [R8-T198mu], the “expression of p27^Kip1” value with endogenous p27^Kip1 is “not R8-T198mu enhances the expression of p27^Kip1”. In addition, the “increase in the number of cells in G1 phase” value in the assay with DU145 cells [1] is “not with Arg^8 and R8-T198mu”. Also, in the assay with DU145 cells [2], the “intracellular accumulation, fluorescence microscopy” value is recorded as “had accumulated in cells”. Moreover, the “intracellular accumulation, flow cytometric analysis” value in the assay on DU145 cells [2] (FITC-labeled peptide (Fig. S1B)) was “had accumulated almost equally in cells”. The “increase in the sub-G1 fraction” value with DU145 cells [3] was “not with R8-T198mu”.
Turning to “GGGRRRRRRRRGC [Arg^8, reference compound]”, the “increase in the number of cells in G1 phase” value in the assay on DU145 cells [1] was “not with Arg^8 and R8-T198mu”. Further, the “intracellular accumulation, fluorescence microscopy” value in the assay on DU145 cells [2] is “had accumulated in cells”.
